The results in this text go back to ChEMBL document CHEMBL1133099, “Structure-property model for membrane partitioning of oligopeptides” (J Med Chem, 2000).

In general, logD refers to the decadic logarithm of the distribution of all forms, ionised or not, between an organic phase and buffer at a given pH.

Common to all, as to assay type: physicochemical
Data set [1] is described as follows: Distribution coefficient between n-octanol and hanks buffered saline solution. The method, boiled down:
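Distribution between n-octanol and Hanks buffered saline at pH 7.4, measured by the shake-flask method.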

Data set [2] is described as follows: pKa2 values were determined by potentiometric titrations. The conditions noted are these: read-out: pKa2.
Data set [3] can be described thus: Ionization constant (pKa2) values were determined by potentiometric titrations. Conditions: read-out: pKa2.
Data set [4] in a line: Ionization constant (pKa1) values were determined by potentiometric titrations. The conditions noted are these: read-out: pKa1.
A short description of data set [5]: pKa1 values were determined by potentiometric titrations. Conditions: read-out: pKa1.

Residues, ends and D or L forms follow the SMILES beside them.

`CC(=O)N[C@@H](Cc1ccccc1)C(=O)N1CCC[C@H]1C(=O)N[C@@H](Cc1ccccc1)C(=O)N[C@@H](Cc1ccc(O)cc1)C(N)=O` (Ac-FPFY-NH2) gave a logD in data set [1] of 1.64. Take `CC(=O)N[C@@H](CCCCN)C(=O)N(C)[C@@H](Cc1ccccc1)C(=O)NCC(=O)N(C)[C@@H](CC(C)C)C(N)=O` (HELM PEPTIDE1{[ac].K.[meF].G.[meL].[am]}$$$$V2.0): in data set [2], the pKa came to 9.94. This molecule also yielded a logD in data set [1] of -1.33. For the molecule `CC(=O)N[C@@H](CO)C(=O)N(C)[C@@H](Cc1ccccc1)C(=O)NCC(=O)NCC(N)=O` (HELM PEPTIDE1{[ac].S.[meF].G.G.[am]}$$$$V2.0), the logD in data set [1] was -1.51. For the molecule `CC(=O)NCC(=O)N(C)[C@@H](Cc1ccccc1)C(=O)N[C@@H](CCCCN)C(=O)N[C@@H](CC(=O)O)C(N)=O` (HELM PEPTIDE1{[ac].G.[meF].K.D.[am]}$$$$V2.0), the pKa in data set [3] amounted to 10.3; in data set [4], 3.78. `CC(=O)N[C@@H](CCCCN)C(=O)N(C)CC(=O)N[C@@H](Cc1ccc(O)cc1)C(=O)N(C)[C@@H](CC(=O)O)C(N)=O` (HELM PEPTIDE1{[ac].K.[Sar].Y.[meD].[am]}$$$$V2.0): the pKa amounted to 9.69 in data set [3] and 3.6 in data set [4]. In the case of `CC(=O)N[C@@H](CC(=O)O)C(=O)N[C@@H](CCC(N)=O)C(=O)N[C@@H](CC(C)C)C(=O)N[C@@H](Cc1ccccc1)C(N)=O` (Ac-DQLF-NH2), in data set [5], the pKa was 3.97. In addition, in data set [1], the logD is more than -2.5. Turning to `CC(=O)N[C@@H](Cc1ccccc1)C(=O)N[C@@H](CCC(N)=O)C(=O)N[C@@H](CCCCN)C(=O)N(C)[C@@H](CC(C)C)C(N)=O` (HELM PEPTIDE1{[ac].F.Q.K.[meL].[am]}$$$$V2.0), the pKa in data set [2] is 10.1. Turning to `CC(=O)NCC(=O)N[C@@H](CC(C)C)C(=O)N[C@@H](CC(=O)O)C(=O)N(C)[C@@H](Cc1ccccc1)C(N)=O` (HELM PEPTIDE1{[ac].G.L.D.[meF].[am]}$$$$V2.0), the pKa in data set [4] came out at 3.93.

Consider `CC(=O)N[C@@H](Cc1ccccc1)C(=O)N[C@@H](CC(C)C)C(=O)N[C@H](C(=O)N(C)[C@@H](CC(C)C)C(N)=O)C(C)C` (HELM PEPTIDE1{[ac].F.L.V.[meL].[am]}$$$$V2.0), for which the logD in data set [1] is 2.42. As to `CC(=O)N[C@@H](Cc1ccc(O)cc1)C(=O)NCC(=O)NCC(=O)N[C@@H](CCC(N)=O)C(N)=O` (Ac-YGGQ-NH2), in data set [1], the pH-dependent lipophilicity (logD) is -2.59. Molecule `CC(=O)NCC(=O)N(C)CC(=O)N[C@@H](CC(C)C)C(=O)N[C@@H](Cc1ccccc1)C(N)=O` (HELM PEPTIDE1{[ac].G.[Sar].L.F.[am]}$$$$V2.0) had a log distribution coefficient (logD) in data set [1] of 0.05.
